20 compounds from ChEMBL document CHEMBL1828613, “Optimization of cellular activity of G9a inhibitors 7-aminoalkoxy-quinazolines” (J Med Chem, 2011) can be followed below.

Assay [1] deals with MDA-MB-231. Description: Cytotoxicity against human MDA-MB-231 cells assessed as cell viability after 48 hrs by MTT assay. It counts as functional, cell-based. The settings on record: MDA-MB-231, 48 h. Background: Formazan colour is commonly taken as a measure of viable cells.
Assay [2] concerns the target T1, Histone-lysine N-methyltransferase EHMT2 (Homo sapiens, UniProt Q96KQ7).
T1 sequence (Q96KQ7 whole entry): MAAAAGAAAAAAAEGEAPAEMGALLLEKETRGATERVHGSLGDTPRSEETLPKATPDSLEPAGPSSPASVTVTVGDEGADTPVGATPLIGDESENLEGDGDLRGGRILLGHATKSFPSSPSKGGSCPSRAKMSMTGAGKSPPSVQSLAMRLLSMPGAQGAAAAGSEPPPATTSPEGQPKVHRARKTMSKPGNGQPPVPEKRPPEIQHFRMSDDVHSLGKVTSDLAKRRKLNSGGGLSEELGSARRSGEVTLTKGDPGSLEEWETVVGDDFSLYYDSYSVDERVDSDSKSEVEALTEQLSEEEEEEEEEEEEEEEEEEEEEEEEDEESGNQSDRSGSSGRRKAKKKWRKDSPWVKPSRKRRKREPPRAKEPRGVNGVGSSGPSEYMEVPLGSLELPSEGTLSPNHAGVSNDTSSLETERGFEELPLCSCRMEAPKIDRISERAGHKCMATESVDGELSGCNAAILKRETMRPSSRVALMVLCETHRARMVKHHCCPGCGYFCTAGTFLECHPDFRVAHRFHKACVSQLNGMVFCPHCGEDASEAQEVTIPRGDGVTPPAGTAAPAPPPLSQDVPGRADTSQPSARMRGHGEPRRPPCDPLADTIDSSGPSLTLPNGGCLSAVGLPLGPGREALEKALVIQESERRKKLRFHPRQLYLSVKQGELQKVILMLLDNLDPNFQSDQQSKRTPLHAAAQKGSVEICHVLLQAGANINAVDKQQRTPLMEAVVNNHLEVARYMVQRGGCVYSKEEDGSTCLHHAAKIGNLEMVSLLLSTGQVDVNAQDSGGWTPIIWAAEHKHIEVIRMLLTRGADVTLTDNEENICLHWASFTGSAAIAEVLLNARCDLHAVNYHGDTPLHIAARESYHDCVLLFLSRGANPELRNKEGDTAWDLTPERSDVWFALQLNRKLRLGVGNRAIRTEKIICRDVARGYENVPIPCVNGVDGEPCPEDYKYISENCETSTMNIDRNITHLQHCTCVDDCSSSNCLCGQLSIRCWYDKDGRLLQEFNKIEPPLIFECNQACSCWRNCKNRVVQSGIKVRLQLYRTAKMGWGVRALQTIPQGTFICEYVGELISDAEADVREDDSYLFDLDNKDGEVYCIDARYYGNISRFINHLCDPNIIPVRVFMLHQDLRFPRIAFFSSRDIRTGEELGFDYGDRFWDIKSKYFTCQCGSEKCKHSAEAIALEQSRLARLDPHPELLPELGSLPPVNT
Put plainly: Inhibition of G9a in human MDA-MB-231 cells assessed as reduction of H3K9me2 after 48 hrs by In-Cell Western assay. It counts as cell-based. An outline of the steps: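 In-Cell Western: MDA-MB-231 cells grown in RPMI/10% FBS were seeded at 5–10 thousand per well and treated 48 h across a concentration series. Cells were fixed in 2% formaldehyde, blocked in 1% BSA, and stained with H3K9me2 antibody (1/800, 2 h), then IR800 secondary plus DRAQ5. Three wells were stained and one kept as background. The 800 nm signal was normalized to background and DRAQ5 and expressed as % control. IC50 from a sigmoidal variable-slope fit, averaging at least duplicate runs.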

The nature of assay [3]: Cytotoxicity against human […] assessed as cell viability after 48 hrs by MTT assay. It counts as functional, cell-based. The gist of the method:
(§1)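 MTT viability read after 48 h inhibitor exposure. Culture media were alphaMEM + 10% FBS for 22RV1, DMEM + 10% FBS for IMR90 and MCF7, and RPMI + 10% FBS for PC3. Medium was replaced with phenol-red-free DMEM 10% FBS containing 1 mg/ml MTT for 1–2 h. Formazan was dissolved in acidified isopropanol/1% Triton and read at 570 nm minus 650 nm. EC50 came from a sigmoidal variable-slope fit, averaging at least duplicate runs.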

In assay [4] the test system is PC-3. Description: Cytotoxicity against human PC3 cells assessed as cell viability after 48 hrs by MTT assay. The format is functional, cell-based. The settings on record: PC-3, 48 h. The gist of the method:
as §1

Assay [5] deals with CWR22R. Put plainly: Cytotoxicity against human 22Rv1 cells assessed as cell viability after 48 hrs by MTT assay. Particulars: 22Rv1, 48 h. The format is functional, cell-based. An outline of the steps:
as §1

Assay [6] has as its system IMR-90. Put plainly: Cytotoxicity against human IMR90 cells assessed as cell viability after 48 hrs by MTT assay. The format is cell-based. The settings on record: IMR-90, 48 h. The gist of the method: as §1
For assay [7], the target named is T1, Histone-lysine N-methyltransferase EHMT2. Put plainly: Inhibition of G9a assessed as hydrolysis of S-adenosyl-L-homocysteine after 2 mins by SAHH-coupled fluorescence assay.
Assay [8] can be described thus: Ratio of EC50 for human MDA-MB-231 cells to IC50 for G9a in human MDA-MB-231 cells. An outline of the steps:
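ICW used DRAQ5-normalized H3K9me2 immunofluorescence. MTT was read at 570 nm corrected at 650 nm. Each value was a sigmoidal variable-slope fit averaged over at least duplicate runs.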

The target of assay [9] is T1, Histone-lysine N-methyltransferase EHMT2. Description: Inhibition of G9a in human HCT116 cells assessed as reduction of H3K9me2 after 48 hrs by In-Cell Western assay. The format is cell-based, HCT-116.
Assay [10] has the same target. Description: Inhibition of G9a in human IMR90 cells assessed as reduction of H3K9me2 after 48 hrs by In-Cell Western assay. The format is cell-based, IMR-90.
The target is the same in assay [11]. Description: Inhibition of G9a in human 22Rv1 cells assessed as reduction of H3K9me2 after 48 hrs by In-Cell Western assay. It counts as cell-based, CWR22R.
The target is the same in assay [12]. Description: Inhibition of G9a in p53-deficient human HCT116 cells assessed as reduction of H3K9me2 after 48 hrs by In-Cell Western assay. The format is cell-based, HCT-116.
Assay [13] shares this target. Put plainly: Inhibition of G9a in human PC3 cells assessed as reduction of H3K9me2 after 48 hrs by In-Cell Western assay. It counts as cell-based, PC-3.
The target is the same in assay [14]. Description: Inhibition of G9a in human MCF7 cells assessed as reduction of H3K9me2 after 48 hrs by In-Cell Western assay. The format is cell-based.

What is called EC50 is the concentration at which the effect is half-maximal. On to `COc1cc2c(NC3CCN(C)CC3)nc(N3CCCN(C)CC3)nc2cc1OCCCN1CCCC1`, for which the EC50 in [1] is 15000 nM.
On the same count and under the same terms, as for `COc1cc2c(NC3CCN(C)CC3)nc(N3CCCN(C)CC3)nc2cc1OCCCN1CCCCC1`, the figure is 12000 nM.
By IC50 is commonly meant the concentration that gives 50% inhibition. For `COc1cc2c(NC3CCN(C)CC3)nc(N3CCCN(C)CC3)nc2cc1OCCOCCN(C)C`, the 50% inhibitory concentration (IC50) in assay [2] amounted to 11000 nM. Moreover, the EC50 in assay [1] was above 40000 nM.
For `COc1cc2c(NC3CCN(C(C)C)CC3)nc(C3CCCCC3)nc2cc1OCCCN1CCCC1`, the concentration giving a half-maximal response (EC50) is 7600 nM in assay [3], 14000 nM in assay [4], 4500 nM in assay [5] and 2300 nM in [6].
On to `COc1cc2c(NC3CCN(C(C)C)CC3)nc(N3CCCN(C(C)C)CC3)nc2cc1OCCCN1CCCCC1`, for which the figures for the concentration for half-maximal inhibition (IC50) in [7] and in assay [2] were 8 nM and 54 nM, respectively. Moreover, the concentration for a half-maximal effect (EC50) in assay [1] amounted to 4100 nM.
Consider `COc1cc2c(NC3CCN(C(C)C)CC3)nc(N3CCCN(C)CC3)nc2cc1OCCCN1CCCC1`, for which the IC50 in [7] was 10 nM; in [2], 520 nM. Also, the Ratio in [8] is 3. Further, in assay [1], the EC50 was found to be 1400 nM.
Turning to `CCN1CCCN(c2nc(NC3CCN(C(C)C)CC3)c3cc(OC)c(OCCCN4CCCC4)cc3n2)CC1`, the IC50 in [2] is 470 nM. The Ratio in assay [8] worked out at 4. The EC50 in assay [1] was 1700 nM.
In the case of `COc1cc2c(NC3CCN(C(C)C)CC3)nc(N3CCCN(C(C)C)CC3)nc2cc1OCCCN1CCCC1`, the IC50 in [7] was 2 nM; in assay [2] it was 340 nM. Moreover, in assay [8], the Ratio is given as 13. For the same compound, the EC50 in [1] is 4500 nM.
With `COc1cc2c(NC3CCN(C(C)C)CC3)nc(N3CCCN(C4CCCCC4)CC3)nc2cc1OCCCN1CCCC1`, the half-inhibitory concentration (IC50) in [7] turned out to be 22 nM; in assay [2], 100 nM. The Ratio in assay [8] is 7. In addition, the half-maximal effective concentration (EC50) in assay [1] was 730 nM.
As to `COc1cc2c(NC3CCN(C(C)C)CC3)nc(N3CCCN(CC4CCCCC4)CC3)nc2cc1OCCCN1CCCC1`, the IC50 in assay [2] is 93 nM. Besides, the Ratio in [8] came out at 8. In addition, the concentration for a half-maximal effect (EC50) in assay [1] was found to be 760 nM.
Regarding `COc1cc2c(NC3CCN(C(C)C)CC3)nc(N3CCCN(c4ccccc4)CC3)nc2cc1OCCCN1CCCC1`, the half-maximal inhibitory concentration (IC50) in assay [7] turned out to be 10 nM; in assay [2], 220 nM. Besides, the Ratio in [8] worked out at 10. Also, the EC50 in assay [1] came out at 2100 nM.
For the compound `COc1cc2c(NC3CCN(C(C)C)CC3)nc(N3CCCN(Cc4ccccc4)CC3)nc2cc1OCCCN1CCCC1`, the half-inhibitory concentration (IC50) in assay [7] was 9 nM; in assay [2] it was 58 nM. Besides, in assay [8], the Ratio is 10. The EC50 in assay [1] was 600 nM.
Taken in the same sequence, the figures for `COc1cc2c(NC3CCN(C(C)C)CC3)nc(N3CCCCC3)nc2cc1OCCCN1CCCC1` were 16 nM, 150 nM, 47 and 7000 nM.
In the same order, the values of `COc1cc2c(NC3CCN(C(C)C)CC3)nc(N3CCCCCC3)nc2cc1OCCCN1CCCC1` are 20 nM, 100 nM, 57 and 5700 nM.
In the case of `COc1cc2c(NC3CCN(C(C)C)CC3)nc(C3CCCCC3)nc2cc1OCCCN1CCCCC1`, the results for the IC50 in assay [7] and in assay [2] were 110 nM and 260 nM, respectively. Moreover, in assay [1], the EC50 was determined as 7600 nM.
`COc1cc2c(NC3CCN(C(C)C)CC3)nc(C3CCCCC3)nc2cc1OCCOCCN(C)C`: the IC50 in assay [7] worked out at 21 nM; in [2], 180 nM. The half-maximal effective concentration (EC50) in [1] was found to be 13000 nM.
For the compound `COc1cc2c(NC3CCN(CC4CCCCC4)CC3)nc(N3CCCN(C(C)C)CC3)nc2cc1OCCCN1CCCCC1`, the half-inhibitory concentration (IC50) came to 51 nM in assay [9]; 46 nM in assay [10]; 4 nM in assay [7]; 24 nM in assay [11]; 72 nM in [12]; 25 nM in assay [2]. Also, the IC50 in assay [13] worked out at 26 nM; in assay [14], 18 nM. Moreover, in assay [1], the EC50 came to 2800 nM.
For the compound `COc1cc2c(NC3CCN(C4CCCCC4)CC3)nc(N3CCCN(C)CC3)nc2cc1OCCCN1CCCCC1`, the IC50 in assay [7] came to 11 nM; in assay [2], 56 nM. Further, the EC50 in assay [1] worked out at 2900 nM.
Consider `COc1cc2c(NC3CCN(C(C)C)CC3)nc(N3CCCCCC3)nc2cc1OCCCN1CCCCC1`, for which the 50% inhibitory concentration (IC50) in assay [7] was 31 nM; in assay [2], 240 nM. Further, in assay [1], the half-maximal effective concentration (EC50) stood at 6600 nM.
With `COc1cc2c(NC3CCN(C)CC3)nc(N3CCCN(C)CC3)nc2cc1OCCCN(C)C`, the 50% effective concentration (EC50) in [1] was found to be 34000 nM.
